Several values for one entry are separate records, joined by “and”; a condition that tells them apart may be missing. Equal values may be shown once. Read-outs that look alike come from different tables or passages of the source.
Columns and labels:
[1] = system: healthy lung (MRC5) cells; assay: MTT assay, normal lung cells; type: cell-based, human; conditions: for GI50: Homo sapiens, MRC5, 48 h, read-out: GI50 (50% growth inhibition); for Selectivity: GI50, TGI and IC50 values, MRC5 cells versus cancer cell lines: MRC5 versus DLD-1, HT-29, LoVo
Outline: (§1)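 Cells kept in ATCC-recommended medium with 10% FBS and 1% penicillin/streptomycin at 37°C, 5% CO2, seeded at 8×10^3 cells/well. After 24 h, exposed 48 h to test compound (DMSO stock 15 mM) at seven concentrations across 1–100 μM. Medium renewed, MTT added for 3 h, formazan dissolved in DMSO, absorbance read at 540 nm. […] Triplicate.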

[2] = MTT assay, normal lung cells; type: cell-based, human; conditions: human, MRC5 normal lung cells
Outline: as §1

[3] = system: HT-29 cancer cells; assay: MTT assay, in vitro antiproliferative activity, HT-29; type: cell-based, human; conditions: for TGI (total 100% growth inhibition): HT-29, MTT, 48 hours of drug exposure, unit given; for GI50 / IC50: Homo sapiens, HT-29, 48 h; for GI50: read-out: GI50 (50% growth inhibition); for IC50: read-out: IC50 (half maximal cytotoxic concentration)
Outline: as §1

[4] = system: DLD-1 cancer cells; assay: MTT assay, in vitro antiproliferative activity, DLD-1; type: cell-based, human; conditions: for TGI (total 100% growth inhibition): DLD-1, MTT, 48 hours of drug exposure; for GI50 / IC50: Homo sapiens, DLD-1, 48 h; for GI50: read-out: GI50 (50% growth inhibition); for IC50: read-out: IC50 (half maximal cytotoxic concentration)
Outline: as §1

[5] = system: LoVo cancer cells; assay: MTT assay, in vitro antiproliferative activity, LoVo; type: cell-based; conditions: Homo sapiens, 48 h; for GI50: read-out: GI50 (50% growth inhibition); for IC50: read-out: IC50 (half maximal cytotoxic concentration)
Outline: as §1

[6] = system: HT-29 cancer cells; assay: Flow cytometric analysis of cell cycle growth arrest; type: cell-based, human
Outline: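 HT-29 cells seeded in 6-well plates and grown 24 h at 37°C, 5% CO2. Medium renewed, then cells exposed to test compound for 24 h or 48 h at the stated levels, with untreated and etoposide-treated parallels. Cells trypsinised, washed and lysed in nuclei extraction buffer for 15 min in the dark. DNA stained with PI/RNase solution for 30–60 min in the dark. Flow cytometry, 1×10^4 events per sample, triplicate.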

[7] = biological target: topoisomerase II (Homo sapiens, UniProt P11388); assay: DNA topoisomerase II assay; type: biochemical
[8] = system: DLD-1 cancer cells; assay: Flow cytometric analysis of apoptosis; type: cell-based, human; conditions: DLD-1, at IC50 concentration (KA39 9 μM, etoposide 27 μM)
[9] = system: topIIα phosphorylation (Ser1106); assay: TopIIα phosphorylation cell-based ELISA, LoVo; parameters: species or system human; conditions: for maximum inhibitory effect on topIIα phosphorylation: LoVo cells, at either TGI or IC50 concentrations over 6 or 24 hour treatment; for effect on topIIα phosphorylation: LoVo, 6 hours, KA39 TGI and IC50, KA25 TGI 13.8 μΜ, KA26 TGI 100 μΜ
[10] = system: topIIα phosphorylation (Ser1106); assay: TopIIα phosphorylation cell-based ELISA, HT-29; parameters: species or system human; conditions: HT-29 cells, at either TGI or IC50 concentrations over 6 or 24 hour treatment
[11] = HT-29, IC50 concentration (KA39 19.5 μM), 24 hours
[12] = HT-29, TGI concentration (KA39 15.9 μM, etoposide 69 μM), 48 hours

Sequence of topoisomerase II (P11388 whole entry): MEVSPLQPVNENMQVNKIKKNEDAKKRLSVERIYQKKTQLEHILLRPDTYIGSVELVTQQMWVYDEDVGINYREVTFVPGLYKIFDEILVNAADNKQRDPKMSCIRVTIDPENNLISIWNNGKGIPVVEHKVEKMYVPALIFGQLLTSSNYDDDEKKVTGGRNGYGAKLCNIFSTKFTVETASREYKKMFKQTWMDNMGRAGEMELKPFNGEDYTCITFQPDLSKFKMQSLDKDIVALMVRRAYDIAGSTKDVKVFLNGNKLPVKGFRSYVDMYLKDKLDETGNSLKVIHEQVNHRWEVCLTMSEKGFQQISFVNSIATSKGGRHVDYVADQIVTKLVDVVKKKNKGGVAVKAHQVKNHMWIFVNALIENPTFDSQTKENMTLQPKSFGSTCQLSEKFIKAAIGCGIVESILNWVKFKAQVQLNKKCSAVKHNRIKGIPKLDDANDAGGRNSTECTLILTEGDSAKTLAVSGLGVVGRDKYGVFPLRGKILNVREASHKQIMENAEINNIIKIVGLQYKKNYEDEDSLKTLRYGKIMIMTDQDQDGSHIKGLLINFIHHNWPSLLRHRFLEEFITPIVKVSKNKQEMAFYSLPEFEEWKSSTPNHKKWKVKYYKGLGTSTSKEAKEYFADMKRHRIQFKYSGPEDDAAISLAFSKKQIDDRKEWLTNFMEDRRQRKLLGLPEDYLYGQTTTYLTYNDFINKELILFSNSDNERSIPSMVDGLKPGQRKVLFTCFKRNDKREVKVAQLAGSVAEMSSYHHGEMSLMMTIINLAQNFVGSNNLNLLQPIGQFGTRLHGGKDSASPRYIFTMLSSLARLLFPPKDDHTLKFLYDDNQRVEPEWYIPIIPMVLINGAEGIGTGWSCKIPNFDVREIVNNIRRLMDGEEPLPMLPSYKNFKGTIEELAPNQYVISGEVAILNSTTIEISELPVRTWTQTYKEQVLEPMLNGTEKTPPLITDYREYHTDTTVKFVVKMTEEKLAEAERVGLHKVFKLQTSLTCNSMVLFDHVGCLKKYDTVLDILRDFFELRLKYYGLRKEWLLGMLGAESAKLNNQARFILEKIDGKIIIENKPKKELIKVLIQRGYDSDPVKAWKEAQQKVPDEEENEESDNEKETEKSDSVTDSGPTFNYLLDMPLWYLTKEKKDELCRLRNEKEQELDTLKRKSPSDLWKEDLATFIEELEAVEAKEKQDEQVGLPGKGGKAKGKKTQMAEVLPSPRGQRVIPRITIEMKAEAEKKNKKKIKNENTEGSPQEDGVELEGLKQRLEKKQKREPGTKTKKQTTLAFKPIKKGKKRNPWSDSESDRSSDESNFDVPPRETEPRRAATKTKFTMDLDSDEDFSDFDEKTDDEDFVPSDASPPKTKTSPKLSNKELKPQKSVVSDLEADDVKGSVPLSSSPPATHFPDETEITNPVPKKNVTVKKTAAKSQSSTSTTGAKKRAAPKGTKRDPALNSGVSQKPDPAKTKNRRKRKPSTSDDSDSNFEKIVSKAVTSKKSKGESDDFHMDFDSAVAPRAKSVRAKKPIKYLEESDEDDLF

Compound | GI50 [1] [µM] | IC50 at 48 h [2] [µM] | TGI (total 100% growth inhibition) [3] | GI50 [3] [µM] | IC50 [3] [µM] | TGI (total 100% growth inhibition) [4] [µM] | GI50 [4] [µM] | IC50 [4] [µM] | GI50 [5] [µM] | IC50 [5] [µM] | % of cells in G1 phase [6, 11] [%] | % of cells in G2/M phase [6, 11] [%] | % of cells in S phase [6, 11] [%] | % of cells in SG (SubG1) phase [6, 11] [%] | % of cells in G1 phase [6, 12] [%] | % of cells in G2/M phase [6, 12] [%] | Selectivity: GI50, TGI and IC50 values, MRC5 cells versus cancer cell lines [1] | maximum inhibitory effect on topIIα phosphorylation [9] [%] | effect on topIIα phosphorylation [9] | maximum inhibitory effect on topIIα phosphorylation [10] [%] | other results
COc1cc([C@@H]2c3cc4c(cc3[C@@H](O[C@@H]3O[C@@H]5CO[C@@H](C)O[C@H]5[C@H](O)[C@H]3O)[C@H]3COC(=O)[C@H]23)OCO4)cc(OC)c1O [Etoposide, reference compound] | 25 ± 0.3 | > 100 | 69 ± 0.9 µM | 9.5 ± 0.5 | > 100 | 8 ± 0.5 | 1.8 ± 0.39 | 27 ± 0.28 | 14 ± 0.5 | > 100 | 57.28 | 5.99 | 16.50 | 20.23 | 26.06 | 4.37 | – | – | – | – | % of cells in S phase [6, 12]: 13.10%; % of cells in SG (SubG1) phase [6, 12]: 55.80%; topoisomerase II reaction product on agarose gel [7]: linear DNA; early apoptosis (Q4) ([8]; 48 hours): 51.12%; late apoptosis (Q2) ([8]; 48 hours): 18.84%; early apoptosis (Q4) ([8]; 72 hours): 42.01%; late apoptosis (Q2) ([8]; 72 hours): 30.48%
COc1cc(Cc2nnc3sc(/C=C/c4ccc(Cl)cc4)nn23)c(S(=O)(=O)N(C)C)cc1OC [KA26, (E)-2-((6-(4-Chlorostyryl)-[1,2,4]Triazolo[3,4-b][1,3,4]Thiadiazol-3-Yl)Methyl)-4,5-Dimethoxy-N,N-Dimethylbenzenesulfonamide] | 30 ± 0.9 | > 100 | >100 µM | 2 ± 0.76 | > 100 | >100 | 1.2 ± 0.81 | > 100 | 15 ± 0.8 | > 100 | – | – | – | – | – | – | 3–5 times | 18 | did not affect the phosphorylation status of topIIα | 50 | –
COc1cc(Cc2nnc3sc(-c4cc([N+](=O)[O-])ccc4[N+](=O)[O-])nn23)c(S(=O)(=O)N(C)C)cc1OC [KA39, 2-((6-(2,5-Dinitrophenyl)-[1,2,4]Triazolo[3,4-b][1,3,4]Thiadiazol-3-Yl)Methyl)-4,5-Dimethoxy-N,N-Dimethylbenzenesulfonamide] | 15 ± 0.36 | 40.5 ± 0.76 | 15.9 µM and 15.9 ± 0.55 µM | 11.5 ± 0.8 | 19.5 ± 0.9 | 5 ± 0.76 | 3 ± 0.52 | 9 ± 0.76 | 2.2 ± 0.2 | 10.5 ± 0.15 | 46.64 | 3.74 | 21.52 | 27.06 | 40.95 | 9.48 | 3–5 times | 60 | enhanced the phosphorylation status of topIIα | 76 | % of cells in S phase [6, 12]: 14.66%; % of cells in SG (SubG1) phase [6, 12]: 33.51%; topoisomerase II reaction product on agarose gel ([7]; pHOT1 supercoiled DNA, KA39 0.1, 1.0, 7.5 and 20 μΜ, non-EB gel): induced the formation of supercoiled DNA in all concentrations used; early apoptosis (Q4) ([8]; 48 hours): 17.35%; late apoptosis (Q2) ([8]; 48 hours): 13.12%; early apoptosis (Q4) ([8]; 72 hours): 20.68%; late apoptosis (Q2) ([8]; 72 hours): 20.96%
COc1cc(Cc2nnc3sc(/C=C/c4ccc(F)cc4)nn23)c(S(=O)(=O)N(C)C)cc1OC [KA25, (E)-2-((6-(4-Fluorostyryl)-[1,2,4]Triazolo[3,4-b][1,3,4]Thiadiazol-3-Yl)Methyl)-4,5-Dimethoxy-N,N-Dimethylbenzenesulfonamide] | 15 ± 0.9 | > 100 | >100 µM | 1 ± 0.3 | > 100 | 65 ± 0.5 | 11.4 ± 0.5 | > 100 | 8 ± 0.76 | > 100 | – | – | – | – | – | – | 3–5 times | 47 | less significant inhibition of topIIα phosphorylation | 33 | –
